Consider nine compounds from ChEMBL document CHEMBL4177749, “A Synthetic Dual Drug Sideromycin Induces Gram-Negative Bacteria To Commit Suicide with a Gram-Positive Antibiotic” (J Med Chem, 2018).

In data set [1] the test system is Acinetobacter baumannii. The data set can be described thus: Antibacterial activity against Acinetobacter baumannii ATCC 17978 transfected with pNT255:ADC-1 after 18 hrs by broth microdilution method. Type of data set: functional. Particulars: ATCC 17978, 18 h.
For data set [2], the system named is Acinetobacter baumannii. Description: Antibacterial activity against Acinetobacter baumannii ATCC 17978 transfected with pNT255 after 18 hrs by broth microdilution method. Particulars: ATCC 17978, 18 h. It counts as functional.
Data set [3] concerns Acinetobacter baumannii. Description: Antibacterial activity against Acinetobacter baumannii ATCC 17978 after 18 hrs by broth microdilution method. Type of data set: functional. Particulars: ATCC 17978, 18 h.
For data set [4], the system named is Acinetobacter baumannii. Description: Antibacterial activity against Acinetobacter baumannii ATCC BAA 1793 clinical isolate after 18 hrs by broth microdilution method. It counts as functional. Particulars: ATCC BAA 1793, 18 h.
The subject of data set [5] is Acinetobacter baumannii. Description: Antibacterial activity against Acinetobacter baumannii ATCC BAA 1797 clinical isolate after 18 hrs by broth microdilution method. Type of data set: functional. Particulars: ATCC BAA 1797, 18 h.
Data set [6] has as its system Acinetobacter baumannii. The data set can be described thus: Antibacterial activity against Acinetobacter baumannii ATCC BAA 1800 clinical isolate after 18 hrs by broth microdilution method. Type of data set: functional. Particulars: ATCC BAA 1800, 18 h.
The test system of data set [7] is Pseudomonas aeruginosa. Description: Antibacterial activity against wild type Pseudomonas aeruginosa KW799 after 18 hrs by broth microdilution method. Type of data set: functional. Particulars: KW799, 18 h.
Data set [8] deals with Acinetobacter baumannii. The data set can be described thus: Antibacterial activity against Acinetobacter baumannii ATCC 17961 clinical isolate after 18 hrs by broth microdilution method. It counts as functional. Particulars: ATCC 17961, 18 h.
For a further data set, the target named is Beta-lactamase (Acinetobacter baumannii, UniProt Q9L4R5). Description: Drug metabolism assessed as Acinetobacter baumannii ADC-1-mediated (S)-N-((3-(3-Fluoro-4-(4-glycylpiperazin-1-yl)phenyl)-2-oxooxazolidin-5-yl)methyl)acetamide release at 20 uM after 40 mins by LC/MS method. It counts as ADME. Put shortly: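 Purified ADC-1 β-lactamase (expressed as described earlier) […] with 20 μM conjugate in 50 mM sodium phosphate, pH 7.4, 1% DMSO final, room temperature, 40 min. Release of the oxazolidinone followed by LC/MS. Controls run under the same conditions: conjugate alone (20 μM) and enzyme alone (1 μM).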

The test system of the next data set is Escherichia coli. Description: Antibacterial activity against Escherichia coli DC0 after 18 hrs by broth microdilution method. Type of data set: functional. Particulars: DC0, 18 h.
Data set [9] deals with Pseudomonas aeruginosa. Description: Antibacterial activity against Pseudomonas aeruginosa by broth microdilution method. It counts as functional.
Data set [10] deals with Pseudomonas aeruginosa. The data set can be described thus: Antibacterial activity against Pseudomonas aeruginosa PAO1 ATCC […] by broth microdilution method. Type of data set: functional.
Data set [11] concerns Pseudomonas aeruginosa. Description: Antibacterial activity against Pseudomonas aeruginosa ATCC 27853 by broth microdilution method. Type of data set: functional.

Structures are written as SMILES. Values after ≈ are worked out from the molar mass of the structure shown. Where only a bound is given, the exact number is not on record here.

On to `CC(=O)NC[C@H]1CN(c2ccc(N3CCN(C(=O)CO)CC3)c(F)c2)C(=O)O1` [EPEREZOLID], for which the MIC against Acinetobacter baumannii [1], in the data set on Acinetobacter baumannii [2] and with Acinetobacter baumannii [3] was > 50 µM throughout.
`CC(=O)NC[C@H]1CN(c2ccc(N3CCN(C(=O)CNC(=O)OCC4=C(C(=O)O)N5C(=O)[C@@H](NC(=O)C(NC(=O)CN(CCCCNC(=O)c6cccc(O)c6O)C(=O)c6cccc(O)c6O)c6ccccc6)[C@H]5SC4)CC3)c(F)c2)C(=O)O1` (stereo partly specified): the MIC in the data set on Acinetobacter baumannii [4] is 0.8 to 16 µM (≈ 0.947 to 18.9 µg/mL); in the data set with Acinetobacter baumannii [5], 6.25 µM (≈ 7.39 µg/mL); with Acinetobacter baumannii [1] it was 6 µM (≈ 7.1 µg/mL); against Acinetobacter baumannii [6], 0.8 µM (≈ 0.947 µg/mL); in the data set with Pseudomonas aeruginosa [7] it was 0.2 to 0.4 µM (≈ 0.237 to 0.473 µg/mL); with Acinetobacter baumannii [2], 0.4 µM (≈ 0.473 µg/mL). The MIC in the data set on Acinetobacter baumannii [8] was 0.8 µM (≈ 0.947 µg/mL); against Escherichia coli, < 0.025 µM; against Acinetobacter baumannii [3] it was 0.4 µM (≈ 0.473 µg/mL). Also, the Drug metabolism entry at Beta-lactamase is on record as “Metabolite_Detected”.
Regarding `CC(=O)NC[C@H]1CN(c2ccc(N3CCN(C(=O)CNC(=O)OCC4=C(C(=O)O)N5C(=O)[C@@H](NC(=O)C(N)c6ccccc6)[C@H]5SC4)CC3)c(F)c2)C(=O)O1` (stereo partly specified), the MIC in the data set with Acinetobacter baumannii [4], with Acinetobacter baumannii [5], against Acinetobacter baumannii [1], in the data set with Acinetobacter baumannii [6], in the data set with Pseudomonas aeruginosa [7] and against Acinetobacter baumannii [2] was > 50 µM in each case. Moreover, the MIC against Acinetobacter baumannii [8], in the data set on Escherichia coli and against Acinetobacter baumannii [3] was > 50 µM each time.
With `CC(=O)NC[C@H]1CN(c2ccc(N3CCN(C(=O)CNC(=O)CN(CCCCNC(=O)c4cccc(O)c4O)C(=O)c4cccc(O)c4O)CC3)c(F)c2)C(=O)O1`, the MIC in the data set on Acinetobacter baumannii [4], against Acinetobacter baumannii [5], against Acinetobacter baumannii [1], against Acinetobacter baumannii [6], against Pseudomonas aeruginosa [7] and in the data set with Acinetobacter baumannii [2] was > 50 µM in each case. Further, the MIC in the data set on Acinetobacter baumannii [8], against Escherichia coli and in the data set with Acinetobacter baumannii [3] was > 50 µM throughout.
For the compound `CC(=O)OCC1=C(C(=O)O)N2C(=O)[C@@H](NC(=O)C(NC(=O)CN(CCCCNC(=O)c3cccc(O)c3O)C(=O)c3cccc(O)c3O)c3ccccc3)[C@H]2SC1` (stereo partly specified), the MIC in the data set on Acinetobacter baumannii [4] is 12.5 µM (≈ 10.1 µg/mL); in the data set with Acinetobacter baumannii [5] it was > 50 µM; in the data set with Acinetobacter baumannii [1], > 50 µM; in the data set on Acinetobacter baumannii [6], 25 µM (≈ 20.1 µg/mL); with Pseudomonas aeruginosa [7], 0.4 µM (≈ 0.322 µg/mL); against Acinetobacter baumannii [2] it was 0.4 µM (≈ 0.322 µg/mL). Besides, the minimal inhibitory concentration (MIC) was 0.8 µM (≈ 0.645 µg/mL) in the data set with Acinetobacter baumannii [8], < 0.025 µM in the data set with Escherichia coli and 0.4 µM (≈ 0.322 µg/mL) against Acinetobacter baumannii [3].
For `CC(=O)OCC1=C(C(=O)O)N2C(=O)[C@@H](NC(=O)C(N)c3ccccc3)[C@H]2SC1` (stereo partly specified), the MIC in the data set with Acinetobacter baumannii [4], in the data set on Acinetobacter baumannii [5], against Acinetobacter baumannii [1], with Acinetobacter baumannii [6], against Pseudomonas aeruginosa [7] and in the data set with Acinetobacter baumannii [2] was > 50 µM throughout. Also, the MIC is > 50 µM against Acinetobacter baumannii [8], 50 µM (≈ 20.3 µg/mL) against Escherichia coli and > 50 µM with Acinetobacter baumannii [3].
`CC(=O)NC[C@H]1CN(c2ccc(N3CCN(C(=O)CN)CC3)c(F)c2)C(=O)O1`: the MIC against Acinetobacter baumannii [4] is > 50 µM; against Acinetobacter baumannii [5], > 50 µM; in the data set with Acinetobacter baumannii [1], > 500 µM; against Acinetobacter baumannii [6], > 50 µM; against Pseudomonas aeruginosa [7] it was > 50 µM; in the data set on Acinetobacter baumannii [2], > 500 µM. Moreover, the minimal inhibitory concentration (MIC) in the data set with Acinetobacter baumannii [8] is > 50 µM; in the data set with Escherichia coli, > 50 µM; in the data set with Acinetobacter baumannii [3], > 500 µM.
`CC(=O)Oc1cccc(C(=O)NCCCCN(CC(=O)N[C@@H](C(=O)N[C@@H]2C(=O)N3[C@@H]2SC(C)(C)[C@@H]3C(=O)O)c2ccc(O)cc2)C(=O)c2cccc(OC(C)=O)c2OC(C)=O)c1OC(C)=O` showed an MIC against Pseudomonas aeruginosa [9] of 0.02 to 0.16 µM (≈ 0.0187 to 0.149 µg/mL).
With `CC(O)C(NCC(=O)NC(=O)C(CCCNC(=O)CCCCCCCCC(=O)NC(C(=O)N[C@@H]1C(=O)N2[C@@H]1SC(C)(C)[C@@H]2C(=O)O)c1ccccc1)NC(=O)C(CCCN(O)C=O)NC(=O)C(CO)NC(=O)C1CCN=C2C(NC(=O)CCC(N)=O)=Cc3cc(O)c(O)cc3N21)C(=O)NC(CO)C(=O)NC1CCCN(O)C1=O` (stereo partly specified), the MIC with Pseudomonas aeruginosa [10] was > 100 µM; in the data set on Pseudomonas aeruginosa [11] it was 0.024 µM (≈ 0.0386 µg/mL).
